≈ marks a conversion by molar mass, not a printed value.
What was measured:
L1210 [1] = experiment: Tested for cytotoxicity in the multiple tumor disk diffusion soft agar assay at the dose of 15 ug/disk against leukemia L1210; range is 475-600; type: functional, Mus musculus
Outline: (§1)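 Soft agar disk diffusion: bottom layer 0.8% noble agar, top layer 0.47% noble agar, both in 1:1 CMRL-Fischer medium with 11% horse serum. Top layer seeded with 5×10^3 L1210 cells or 10^6 solid tumor cells (C38, PO3). Drug applied on a dried 6-mm filter-paper disk. Incubation 7-11 days. Inhibition zone measured by inverted microscope, in units (1 unit = 30 μm).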

L1210 [2] = experiment: Cytotoxicity in the multiple tumor disk diffusion soft agar assay at the dose of 15 ug/disk against leukemia L1210; type: functional, Mus musculus; outline: as §1
P388 [3] = experiment: In vivo T/C (survival time treated/survival time control x 100) was determined against P388 leukemia cells at 40 mg/Kg; type: functional, Mus musculus
Outline: (§2)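 B6D2 F1 mice, at least five per group, were inoculated ip on day 0 with 10^6 viable P388 cells (25 mL/kg). Compounds were dissolved in distilled water and given ip (25 mL/kg) daily on days 1–4. Mortality was checked daily, with necropsy of dead animals. T/C×100 was median survival, treated versus control. Survivors beyond 50 days counted as cured and were excluded from the median.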

P388 [4] = experiment: In vitro cytotoxicity was determined against P388 leukemia cells; type: functional; conditions: Mus musculus, read-out: ID50 (the source's name)
Outline: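 P388 cells in exponential growth, RPMI 1640 with 2 mM glutamine, 10 μM 2-mercaptoethanol and 10% FCS, 5% CO2, 37 °C. Cells at 10^5 cells/mL. Drugs in distilled water added on day 0. Cells counted by Coulter counter after 96 h. ID50 (μg/mL, 50% inhibition of proliferation) estimated by regression of concentration/response data.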

[5] = Tested for cytotoxicity in the multiple tumor disk diffusion soft agar assay at the dose of 15 ug/disk against solid tumor C38; range is 450-525; type: functional, Mus musculus; outline: as §1
[6] = Cytotoxicity in the multiple tumor disk diffusion soft agar assay at the dose of 15 ug/disk against solid tumor PO3; type: functional, Mus musculus; outline: as §1
L1210 [7] = experiment: Tested for cytotoxicity in the multiple tumor disk diffusion soft agar assay at the dose of 15 ug/disk against leukemia L1210; range is 450-525; type: functional, Mus musculus; outline: as §1
[8] = Cytotoxicity in the multiple tumor disk diffusion soft agar assay at the dose of 15 ug/disk against solid tumor C38.; type: functional, Mus musculus; outline: as §1
L1210 [9] = experiment: Tested for cytotoxicity in the multiple tumor disk diffusion soft agar assay at the dose of 15 ug/disk against leukemia L1210; range is 550-680; type: functional, Mus musculus; outline: as §1
L1210 [10] = experiment: Tested for cytotoxicity in the multiple tumor disk diffusion soft agar assay at the dose of 15 ug/disk against leukemia L1210; type: functional, Mus musculus; outline: as §1
P388 [11] = experiment: In vivo T/C (survival time treated/survival time control x 100) was determined against P388 leukemia cells at 20 mg/Kg; type: functional, Mus musculus; outline: as §2
[12] = Tested for cytotoxicity in the multiple tumor disk diffusion soft agar assay at the dose of 15 ug/disk against solid tumor PO3; range is 300-450; type: functional, Mus musculus; outline: as §1
L1210 [13] = experiment: Tested for cytotoxicity in the multiple tumor disk diffusion soft agar assay at the dose of 15 ug/disk against leukemia L1210; U = 32 uM; type: functional, Mus musculus; outline: as §1
[14] = Tested for cytotoxicity in the multiple tumor disk diffusion soft agar assay at the dose of 15 ug/disk against solid tumor C38; U = 32 uM; type: functional, Mus musculus; outline: as §1
L1210 [15] = experiment: Tested for cytotoxicity in the multiple tumor disk diffusion soft agar assay at the dose of 15 ug/disk against leukemia L1210; range is 300-380; type: functional, Mus musculus; outline: as §1
[16] = Tested for cytotoxicity in the multiple tumor disk diffusion soft agar assay at the dose of 15 ug/disk against solid tumor PO3; type: functional, Mus musculus; outline: as §1
L1210 [17] = experiment: In vivo T/C (survival time treated/survival time control x 100) was determined against L1210 leukemia cells at 40 mg/Kg; type: functional, Mus musculus
Outline: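 B6D2 F1 mice, at least five per group, were inoculated ip on day 0 with 10^5 viable L1210 cells (25 mL/kg). Compounds were dissolved in distilled water and given ip (25 mL/kg) on days 1–4. Deaths were checked daily, with necropsy to separate tumor from toxic death. T/C×100 was median survival of treated over controls. Mice surviving over 50 days counted as cured and were excluded from the median.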

SMILES	Cytotoxicity (L1210 [2]) [U]	T/C x100 (P388 [3])	IC50 (P388 [4]) [µg/mL]	Cytotoxicity [6] [U]	Cytotoxicity [8] [U]	T/C x100 (P388 [11])	also measured
Cc1cnc(NCCCN(C)C)c2c3c4ccccc4ccc3n(C)c12	425	164	0.05 (≈ 0.144 µM)	550	–	–	Cytotoxicity (L1210 [1]): 475 U; Cytotoxicity [5]: 450 U
COc1ccc2c(ccc3[nH]c4c(C)cnc(NCC(C)CN(C)C)c4c32)c1 (stereo not drawn)	425	151	0.55 (≈ 1.46 µM)	375	425	–	Cytotoxicity (L1210 [7]): 450 U
COc1ccc2c(ccc3c2c2c(NCCCN(C)C)ncc(C)c2n3C)c1	425	150	0.5 (≈ 1.33 µM)	200	325	–	Cytotoxicity (L1210 [9]): 550 U
Cc1c[nH]c(NCCCN(C)C)c2c3ccc4c(O)cccc4c3nc1-2	450	–	0.05 (≈ 0.143 µM)	–	400	169	Cytotoxicity (L1210 [10]): 500 U; Cytotoxicity [12]: 300 U
CCN(CC)CCCNc1ncc(C)c2c1c1ccc3ccccc3c1n2C	–	–	0.375 (≈ 1 µM)	–	–	108	Cytotoxicity (L1210 [13]): 450 U; Cytotoxicity [14]: 500 U; Cytotoxicity (L1210 [15]): 300 U; Cytotoxicity [16]: 200 U
CCN(CC)CCCNc1[nH]cc(C)c2nc3ccc4cc(OC)ccc4c3c1-2	–	189	1 (≈ 2.56 µM)	–	–	–	T/C x100 (L1210 [17]): 112
